Ends that are not written are not given here.
Legend:
[1] = system: LN-Z308 cells; assay: Colony formation assay; assay type: cell-based, human; conditions: for Colony numbers: drug alone, soft agar, 2 weeks
How it was run: (§1)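 Soft-agar assay: 50 000 cells per well in 0.4% agar with 10% FBS in DMEM, plated over a 0.6% agar base, with test peptide, drug or vehicle. Combinations used various doses of the test peptide with TMZ or BCNU. Cells grew 2 weeks at 37 °C. Colonies were stained with MTT, counted and normalized to vehicle (%). Mean±s.d.; Student's t-test.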

[2] = system: LN229 cells; assay: Colony formation assay; assay type: cell-based, human; conditions: Figure 6e; for Colony numbers: drug alone, soft agar, 2 weeks
How it was run: as §1

[3] = system: LN229 cells; assay: Cell viability assay; assay type: cell-based, human
[4] = system: LN-Z308 cells; assay: Cell viability assay; assay type: cell-based, human
How it was run: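 Cells (5 × 10^3/well) grown in DMEM/10% FBS were seeded in 96-well plates. Next day, medium was replaced with fresh medium containing test peptides (50 μM) or vehicle, for 16 h at 37 °C. For combinations, cells got various concentrations of the test peptide with TMZ (25 μM) or BCNU (50 μM). Viability was read by MTT. Mean±s.d., 3–4 independent experiments; Student's t-test.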

[5] = target: T1, PIKE-A/Akt interaction (Homo sapiens, UniProt P31749+Q99490); assay: In vitro binding assay, GST-PIKE-A; conditions: short synthetic peptides; Figure 5b
How it was run: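 Purified recombinant GST-PIKE-A (a.a. 1–356) was bound to glutathione beads and incubated, with test peptides, with lysates of HEK293 cells transfected with HA-Akt, 3 h at 4 °C. Bead-bound proteins were run on 10% SDS-PAGE and immunoblotted with anti-HA. GST proteins were verified by Coomassie staining.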

[6] = system: LN229 cells; assay: Transwell; assay type: cell-based, human; conditions: synthetic peptide 50 μM, 16 h, Figure 6c
How it was run: (§2)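 Cells (1 × 10^5/well) were seeded in six-well plates and treated with test peptides (50 μM) for 16 h. Invasion through Matrigel was measured in a transwell system (8 μm pore polycarbonate membrane). Mean±s.d. of 3–4 independent experiments; Student's t-test.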

[7] = system: Akt signaling in LN-Z308 cells; assay: Immunoblotting of Akt phosphorylation and downstream signaling; assay type: cell-based, human; conditions: peptide-treated cell lysates, dose-dependent, immunoblot, Figure 7b
[8] = system: LN-Z308 cells; assay: Transwell; assay type: cell-based, human; conditions: synthetic peptide 50 μM, 16 h, Figure 6c
How it was run: as §2

[9] = target: T1, PIKE-A/Akt interaction; assay: ELISA-based protein interaction assay; assay type: binding; conditions: peptide 10 μM; Figure 5c
[10] = target: T1, PIKE-A/Akt interaction; assay type: binding
How it was run: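 HEK293 cells were co-transfected with GST-PIKE-A and HA-Akt. After 40 h, lysates were collected and GST-PIKE-A was pulled down on glutathione beads in the presence of test peptides. Bound HA-Akt was detected by anti-HA immunoblot. GST-PIKE-A was verified with anti-GST-HRP.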

[11] = system: PIKE-A/Akt interaction in HEK293 cells; assay: GST pull-down from co-transfected HEK293 cells treated with synthetic peptides; assay type: cell-based; conditions: sp2 50 μM, Figure 5f
How it was run: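 HEK293 cells were co-transfected with GST-PIKE-A and HA-Akt, then treated with 50 μM test peptide in culture medium for various times up to 24 h. GST-PIKE-A was pulled down on glutathione beads, and associated HA-Akt was detected by anti-HA immunoblot.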

[12] = system: LN-Z308 cells; assay: Cell migration, wound-healing assay; assay type: cell-based, human; conditions: synthetic peptide 50 μM, 10 h, Figure 6b
How it was run: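 LN-Z308 monolayers were grown to confluence in six-well plates and scratched with a pipette tip, then washed to remove nonadherent cells. Medium containing test peptides (50 μM) or DMSO was added at 0 h, and cells were incubated 10 h. Wound area was imaged by light microscopy. % wound healed = 100-[(final area/initial area) × 100%]. Mean±s.d. of three or four independent experiments; Student's t-test.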

[13] = synthetic peptide 50 μM, 16 h, Figure 6a
[14] = sp2 various concentrations + TMZ 25 μM, 16 h, Figure 6d
[15] = various concentrations of sp2, 16 h, Figure 6d

T1 sequence (Q99490 1-836 isoform Q99490-2): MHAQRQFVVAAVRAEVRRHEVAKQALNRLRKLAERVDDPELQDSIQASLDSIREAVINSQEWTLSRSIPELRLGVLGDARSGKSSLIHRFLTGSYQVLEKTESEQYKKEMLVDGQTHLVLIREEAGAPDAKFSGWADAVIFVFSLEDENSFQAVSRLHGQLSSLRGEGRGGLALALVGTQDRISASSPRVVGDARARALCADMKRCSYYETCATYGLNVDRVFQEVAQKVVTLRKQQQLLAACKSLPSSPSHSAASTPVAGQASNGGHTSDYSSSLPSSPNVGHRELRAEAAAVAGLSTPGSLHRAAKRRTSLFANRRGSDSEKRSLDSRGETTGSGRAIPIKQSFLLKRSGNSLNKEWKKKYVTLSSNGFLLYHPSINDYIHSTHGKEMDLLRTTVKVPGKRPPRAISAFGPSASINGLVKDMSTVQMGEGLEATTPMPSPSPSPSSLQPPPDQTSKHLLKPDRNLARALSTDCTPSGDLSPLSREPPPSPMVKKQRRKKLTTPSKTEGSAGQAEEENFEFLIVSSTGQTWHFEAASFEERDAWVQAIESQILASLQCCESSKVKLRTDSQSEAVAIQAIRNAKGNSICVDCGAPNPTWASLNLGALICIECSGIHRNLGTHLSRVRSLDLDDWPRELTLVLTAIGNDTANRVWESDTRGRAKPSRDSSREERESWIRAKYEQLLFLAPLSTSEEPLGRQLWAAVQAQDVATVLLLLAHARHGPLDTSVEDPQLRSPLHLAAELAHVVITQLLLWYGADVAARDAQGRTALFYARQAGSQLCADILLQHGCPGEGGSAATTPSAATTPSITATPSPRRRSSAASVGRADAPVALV
T1 sequence (P31749 whole entry): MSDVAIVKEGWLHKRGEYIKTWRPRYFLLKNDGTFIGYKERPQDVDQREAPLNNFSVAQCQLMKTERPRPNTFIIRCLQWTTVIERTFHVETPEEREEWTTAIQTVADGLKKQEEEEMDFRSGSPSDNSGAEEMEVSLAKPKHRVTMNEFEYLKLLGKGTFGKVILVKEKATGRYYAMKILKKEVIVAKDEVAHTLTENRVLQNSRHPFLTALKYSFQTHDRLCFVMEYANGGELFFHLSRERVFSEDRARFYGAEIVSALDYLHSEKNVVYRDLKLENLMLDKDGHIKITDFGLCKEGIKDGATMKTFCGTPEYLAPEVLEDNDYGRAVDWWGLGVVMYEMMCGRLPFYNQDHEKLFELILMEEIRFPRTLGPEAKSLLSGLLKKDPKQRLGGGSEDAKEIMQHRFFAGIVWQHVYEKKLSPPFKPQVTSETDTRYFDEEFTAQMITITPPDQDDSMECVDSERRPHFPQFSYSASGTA

Molecule: O=NN(CCCl)C(=O)NCCCl [BCNU, Carmustine, reference compound]
- Colony numbers ([1]; Figure 6e): decreased the colony numbers
- Colony numbers [2]: decreased the colony numbers
- Cell viability (MTT) ([3]; BCNU 50 μM, 24 h, after 40 h plasmid transfection, Figure 4c): reduced cell viability regardless of peptide transfection

Molecule: Cn1nnc2c(C(N)=O)ncn2c1=O [TMZ, temozolomide, reference compound]
- Colony numbers ([1]; Figure 6e): decreased the colony numbers
- Cell viability (MTT) ([4]; TMZ 25 μM, 16 h, Figure 6d): potently decreased
- Colony numbers [2]: decreased the colony numbers
- Cell viability (MTT) ([3]; TMZ 25 μM, 16 h, Figure 6d): potently decreased
- Cell viability (MTT) ([3]; TMZ 25 μM, 24 h, compared with vehicle, Figure 4c): modest effect in repressing LN229 cell viability

Molecule: DARSG [sp4]
- Interaction between a fragment of PIKE-A (1–356 a.a.) and Akt [5]: decreased the interaction
- Invasive activity [6]: did not significantly affect
- Akt T308 and S473 phosphorylation [7]: no effect on Akt phosphorylation
- Cell viability (MTT) [4, 13]: no effect
- Invasive activity [8]: did not significantly affect
- Disruption of the interaction between PIKE-A and Akt (ELISA, RLU) [9]: failed to block the PIKE-A/Akt interaction

Molecule: DARSGKSSLIHRFLTGSYQ [PP2]
- Inhibition of the PIKE-A/Akt interaction, GST pull-down ([10]; peptide up to 10 μM, Figure 2f): did not demonstrate an inhibitory effect
- Disruption of the interaction between PIKE-A and Akt (ELISA, RLU) [9]: failed to block the PIKE-A/Akt interaction

Molecule: LKKDPK [sp9]
- Interaction between a fragment of PIKE-A (1–356 a.a.) and Akt [5]: decreased the interaction

Molecule: PELRLGVL [sp2]
- Inhibition of PIKE-A binding to Akt at 24 h ([11]; 24 h in cell culture medium): lost its suppressive activity
- Time at which inhibition of PIKE-A binding to Akt was seen ([11]; time course): 4 h
- Time of peak inhibition of PIKE-A binding to Akt ([11]; time course): 16 h
- Interaction between a fragment of PIKE-A (1–356 a.a.) and Akt [5]: decreased the interaction
- Invasive activity [6]: strongly inhibited the invasive activity
- Inhibitory effect on the PIKE-A/Akt interaction, GST pull-down ([10]; GST pull-down as in Figure 2, Figure 5e): inhibited the binding
- Akt T308 and S473 phosphorylation [7]: diminished
- Colony formation inhibitory effect of TMZ and BCNU on co-treatment with sp2 ([1]; 50 μM sp2 + TMZ or BCNU, Figure 6e): substantially increased
- Colony formation, sp2 ([1]; summary statement of Figure 6): strongly inhibits
- Cell migration [12]: strongly inhibits
- Cell viability (MTT), co-treatment of sp2 with TMZ [4, 14]: additive effect
- Cell viability (MTT) [4, 13]: selectively decreased LN-Z308 cell viability
- Cell viability (MTT), sp2 alone [4, 15]: suppressive activity of sp2 on LN-Z308 cell viability, which occurred in a dose-dependent manner
- Invasive activity [8]: strongly inhibited the invasive activity
- Colony formation inhibitory effect of TMZ and BCNU on co-treatment with sp2 ([2]; sp2 + TMZ or BCNU): additive trend also applied
- Cell viability (MTT), co-treatment of sp2 with TMZ [3, 14]: inhibitory trend was similar
- Cell viability (MTT) [3, 13]: not in LN229 cells
- Cell viability (MTT), sp2 alone [3, 15]: not as evident as in LN-Z308 cells

Molecule: TGSYQ [sp6]
- Interaction between a fragment of PIKE-A (1–356 a.a.) and Akt [5]: decreased the interaction
- Invasive activity [6]: did not significantly affect
- Cell viability (MTT) [4, 13]: selectively decreased LN-Z308 cell viability
- Invasive activity [8]: did not significantly affect
- Cell viability (MTT) [3, 13]: not in LN229 cells
- Disruption of the interaction between PIKE-A and Akt (ELISA, RLU) [9]: failed to block the PIKE-A/Akt interaction
